Data published in ChEMBL document CHEMBL2029228, “Antimalarial activity of 9a-N substituted 15-membered azalides with improved in vitro and in vivo activity over azithromycin” (J Med Chem, 2012).
pIC50: −log10 of the molar value.

Columns and labels:
Plasmodium falciparum = experiment: Antimalarial activity against mefloquine-resistant Plasmodium falciparum TM91C235 assessed as [3H]hypoxanthine incorporation after 48 hrs; format: functional, organism-based
Summary of the method: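 Tritiated hypoxanthine incorporation assay (Desjardins method, Milhous modification) with 48 h drug exposure. Uses P. falciparum clone TM91C235 (Southeast Asian, mefloquine-resistant). Compounds 2-fold diluted over 11 concentrations. IC50 derived by nonlinear logistic dose-response fitting, averaged where multiple runs were done.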

HepG2 = experiment: Cytotoxicity against human HepG2 cells after 24 hrs by MTS assay; format: cell-based; conditions: HepG2, 24 h
Summary of the method: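 HepG2 cells kept in RPMI 1640 with 10% FBS plus antibiotics at 37 °C, 5% CO₂. 50 000 cells per well exposed to 10 two-fold serial dilutions for 24 h. MTS reagent then added for 2 h more, absorbance read at 490 nm, IC50 derived.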

**Q.** CC[C@H]1OC(=O)[C@H](C)[C@@H](O[C@H]2C[C@@](C)(OC)[C@@H](O)[C@H](C)O2)[C@H](C)[C@@H](O[C@@H]2O[C@H](C)C[C@H](N(C)C)[C@H]2O)[C@](C)(O)C[C@@H](C)CN(CCCNc2cc(C)nc3ccc(OC)cc23)[C@H](C)[C@@H](O)[C@]1(C)O was tested. Which pIC50 (Plasmodium falciparum) did it give?
**A.** Its pIC50 is 6.07.

**Q.** And the pIC50 (HepG2)?
**A.** The pIC50 was under 4.30.

**Q.** How did the pIC50 (Plasmodium falciparum) turn out when CC[C@H]1OC(=O)[C@H](C)[C@@H](O[C@H]2C[C@@](C)(OC)[C@@H](O)[C@H](C)O2)[C@H](C)[C@@H](O[C@@H]2O[C@H](C)C[C@H](N(C)C)[C@H]2O)[C@](C)(O)C[C@@H](C)CN(CCCNC(=O)[C@H](C)c2ccc3cc(OC)ccc3c2)[C@H](C)[C@@H](O)[C@]1(C)O was run?
**A.** The pIC50 was 7.24.

**Q.** What about the pIC50 (HepG2) of the same molecule?
**A.** The pIC50 was 4.70.

**Q.** How did the pIC50 (Plasmodium falciparum) turn out when CC[C@H]1OC(=O)[C@H](C)[C@@H](O)[C@H](C)[C@@H](O[C@@H]2O[C@H](C)C[C@H](N(C)C)[C@H]2O)[C@](C)(O)C[C@@H](C)CN(CCCNc2ccnc3ccccc23)[C@H](C)[C@@H](O)[C@]1(C)O was run?
**A.** Its pIC50 is 6.36.

**Q.** What about the pIC50 (HepG2) of the same molecule?
**A.** The pIC50 was under 4.30.

**Q.** CC[C@H]1OC(=O)[C@H](C)[C@@H](O[C@H]2C[C@@](C)(OC)[C@@H](O)[C@H](C)O2)[C@H](C)[C@@H](O[C@@H]2O[C@H](C)C[C@H](N(C)C)[C@H]2O)[C@](C)(O)C[C@@H](C)CN(CCC(=O)NCCCCc2ccccc2)[C@H](C)[C@@H](O)[C@]1(C)O was tested. Which pIC50 (Plasmodium falciparum) did it give?
**A.** The pIC50 was 6.79.

**Q.** And the pIC50 (HepG2)?
**A.** The pIC50 was 4.40.

**Q.** What does the source list for CC[C@H]1OC(=O)[C@H](C)[C@@H](O)[C@H](C)[C@@H](O[C@@H]2O[C@H](C)C[C@H](N(C)C)[C@H]2O)[C@](C)(O)C[C@@H](C)CN(CCCNCc2cccnc2)[C@H](C)[C@@H](O)[C@]1(C)O?
**A.** pIC50 (Plasmodium falciparum): 5.60; pIC50 (HepG2): < 4.30

**Q.** CC[C@H]1OC(=O)[C@H](C)[C@@H](O)[C@H](C)[C@@H](O[C@@H]2O[C@H](C)C[C@H](N(C)C)[C@H]2O)[C@](C)(O)C[C@@H](C)CN(CCCNc2ccnc3cc(Cl)ccc23)[C@H](C)[C@@H](O)[C@]1(C)O was tested. Which pIC50 (Plasmodium falciparum) did it give?
**A.** Its pIC50 is 7.89.

**Q.** And the pIC50 (HepG2)?
**A.** The pIC50 was 4.46.

**Q.** CC[C@H]1OC(=O)[C@H](C)[C@@H](O[C@H]2C[C@@](C)(OC)[C@@H](O)[C@H](C)O2)[C@H](C)[C@@H](O[C@@H]2O[C@H](C)C[C@H](N(C)C)[C@H]2O)[C@](C)(O)C[C@@H](C)CN(CCC(=O)NCc2ccccc2)[C@H](C)[C@@H](O)[C@]1(C)O was tested. Which pIC50 (Plasmodium falciparum) did it give?
**A.** Its pIC50 is 6.58.

**Q.** And the pIC50 (HepG2)?
**A.** The pIC50 was under 4.30.

**Q.** How did the pIC50 (Plasmodium falciparum) turn out when CC[C@H]1OC(=O)[C@H](C)[C@@H](O)[C@H](C)[C@@H](O[C@@H]2O[C@H](C)C[C@H](N(C)C)[C@H]2O)[C@](C)(O)C[C@@H](C)CN(CCCNCc2ccc3ccccc3n2)[C@H](C)[C@@H](O)[C@]1(C)O was run?
**A.** Its pIC50 is 6.79.

**Q.** What does the source list for CC[C@H]1OC(=O)[C@H](C)[C@@H](O[C@H]2C[C@@](C)(OC)[C@@H](O)[C@H](C)O2)[C@H](C)[C@@H](O[C@@H]2O[C@H](C)C[C@H](N(C)C)[C@H]2O)[C@](C)(O)C[C@@H](C)CN(CCCNC(=O)CCCCc2ccccc2)[C@H](C)[C@@H](O)[C@]1(C)O?
**A.** pIC50 (Plasmodium falciparum): 7.04; pIC50 (HepG2): 4.31

**Q.** CC[C@H]1OC(=O)[C@H](C)[C@@H](O[C@H]2C[C@@](C)(OC)[C@@H](O)[C@H](C)O2)[C@H](C)[C@@H](O[C@@H]2O[C@H](C)C[C@H](N(C)C)[C@H]2O)[C@](C)(O)C[C@@H](C)CN(CCCNC(=O)c2ocnc2C)[C@H](C)[C@@H](O)[C@]1(C)O was tested. Which pIC50 (Plasmodium falciparum) did it give?
**A.** The pIC50 was 6.06.

**Q.** CC[C@H]1OC(=O)[C@H](C)[C@@H](O[C@H]2C[C@@](C)(OC)[C@@H](O)[C@H](C)O2)[C@H](C)[C@@H](O[C@@H]2O[C@H](C)C[C@H](N(C)C)[C@H]2O)[C@](C)(O)C[C@@H](C)CN(CCC(=O)NCCc2ccccc2)[C@H](C)[C@@H](O)[C@]1(C)O was tested. Which pIC50 (Plasmodium falciparum) did it give?
**A.** Its pIC50 is 6.44.

**Q.** And the pIC50 (HepG2)?
**A.** Its pIC50 is under 4.30.

**Q.** With CC[C@H]1OC(=O)[C@H](C)[C@@H](O[C@H]2C[C@@](C)(OC)[C@@H](O)[C@H](C)O2)[C@H](C)[C@@H](O[C@@H]2O[C@H](C)C[C@H](N(C)C)[C@H]2O)[C@](C)(O)C[C@@H](C)CN(CCCNC(=O)Cc2ccc3ccccc3c2)[C@H](C)[C@@H](O)[C@]1(C)O as the molecule, how does the pIC50 (Plasmodium falciparum) read?
**A.** Its pIC50 is 7.10.

**Q.** What about the pIC50 (HepG2) of the same molecule?
**A.** Its pIC50 is 4.40.

**Q.** How did the pIC50 (Plasmodium falciparum) turn out when CC[C@H]1OC(=O)[C@H](C)[C@@H](O[C@H]2C[C@@](C)(OC)[C@@H](O)[C@H](C)O2)[C@H](C)[C@@H](O[C@@H]2O[C@H](C)C[C@H](N(C)C)[C@H]2O)[C@](C)(O)C[C@@H](C)CN(CCCNCc2ccccn2)[C@H](C)[C@@H](O)[C@]1(C)O was run?
**A.** Its pIC50 is 5.83.

**Q.** CC[C@H]1OC(=O)[C@H](C)[C@@H](O[C@H]2C[C@@](C)(OC)[C@@H](O)[C@H](C)O2)[C@H](C)[C@@H](O[C@@H]2O[C@H](C)C[C@H](N(C)C)[C@H]2O)[C@](C)(O)C[C@@H](C)CN(CCCNCc2ccncc2)[C@H](C)[C@@H](O)[C@]1(C)O was tested. Which pIC50 (Plasmodium falciparum) did it give?
**A.** The pIC50 was 6.25.

**Q.** And the pIC50 (HepG2)?
**A.** The pIC50 was under 4.30.

**Q.** How did the pIC50 (Plasmodium falciparum) turn out when CC[C@H]1OC(=O)[C@H](C)[C@@H](O)[C@H](C)[C@@H](O[C@@H]2O[C@H](C)C[C@H](N(C)C)[C@H]2O)[C@](C)(O)C[C@@H](C)CN(CCCNCc2cnc3ccccc3c2)[C@H](C)[C@@H](O)[C@]1(C)O was run?
**A.** Its pIC50 is 6.70.

**Q.** CC[C@H]1OC(=O)[C@H](C)[C@@H](O[C@H]2C[C@@](C)(OC)[C@@H](O)[C@H](C)O2)[C@H](C)[C@@H](O[C@@H]2O[C@H](C)C[C@H](N(C)C)[C@H]2O)[C@](C)(O)C[C@@H](C)CN(CCC(=O)NCc2cccc3ccccc23)[C@H](C)[C@@H](O)[C@]1(C)O was tested. Which pIC50 (Plasmodium falciparum) did it give?
**A.** Its pIC50 is 7.10.

**Q.** And the pIC50 (HepG2)?
**A.** Its pIC50 is 4.31.

**Q.** What does the source list for CC[C@H]1OC(=O)[C@H](C)[C@@H](O)[C@H](C)[C@@H](O[C@@H]2O[C@H](C)C[C@H](N(C)C)[C@H]2O)[C@](C)(O)C[C@@H](C)CN(CCCNCc2cccc3ccccc23)[C@H](C)[C@@H](O)[C@]1(C)O?
**A.** pIC50 (Plasmodium falciparum): 7.26; pIC50 (HepG2): 4.42

**Q.** What does the source list for CC[C@H]1OC(=O)[C@H](C)[C@@H](O[C@H]2C[C@@](C)(OC)[C@@H](O)[C@H](C)O2)[C@H](C)[C@@H](O[C@@H]2O[C@H](C)C[C@H](N(C)C)[C@H]2O)[C@](C)(O)C[C@@H](C)CN(CCCNCc2cnc3ccccc3c2)[C@H](C)[C@@H](O)[C@]1(C)O?
**A.** pIC50 (Plasmodium falciparum): 7.30; pIC50 (HepG2): 4.35

**Q.** CC[C@H]1OC(=O)[C@H](C)[C@@H](O)[C@H](C)[C@@H](O[C@@H]2O[C@H](C)C[C@H](N(C)C)[C@H]2O)[C@](C)(O)C[C@@H](C)CN(CCCNCc2ccncc2)[C@H](C)[C@@H](O)[C@]1(C)O was tested. Which pIC50 (Plasmodium falciparum) did it give?
**A.** Its pIC50 is 5.41.

**Q.** And the pIC50 (HepG2)?
**A.** The pIC50 was under 4.30.

**Q.** How did the pIC50 (Plasmodium falciparum) turn out when CC[C@H]1OC(=O)[C@H](C)[C@@H](O)[C@H](C)[C@@H](O[C@@H]2O[C@H](C)C[C@H](N(C)C)[C@H]2O)[C@](C)(O)C[C@@H](C)CN(CCCNC(=O)Cc2cccc3ccccc23)[C@H](C)[C@@H](O)[C@]1(C)O was run?
**A.** Its pIC50 is 5.86.

**Q.** CC[C@H]1OC(=O)[C@H](C)[C@@H](O[C@H]2C[C@@](C)(OC)[C@@H](O)[C@H](C)O2)[C@H](C)[C@@H](O[C@@H]2O[C@H](C)C[C@H](N(C)C)[C@H]2O)[C@](C)(O)C[C@@H](C)CN(CCCNC(=O)Cc2cccc3ccccc23)[C@H](C)[C@@H](O)[C@]1(C)O was tested. Which pIC50 (Plasmodium falciparum) did it give?
**A.** The pIC50 was 7.21.

**Q.** With CC[C@H]1OC(=O)[C@H](C)[C@@H](O)[C@H](C)[C@@H](O[C@@H]2O[C@H](C)C[C@H](N(C)C)[C@H]2O)[C@](C)(O)C[C@@H](C)CN(CCCNC(=O)[C@H](C)c2ccc3cc(OC)ccc3c2)[C@H](C)[C@@H](O)[C@]1(C)O as the molecule, how does the pIC50 (Plasmodium falciparum) read?
**A.** The pIC50 was 6.28.

**Q.** With CC[C@H]1OC(=O)[C@H](C)[C@@H](O)[C@H](C)[C@@H](O)[C@](C)(O)C[C@@H](C)CN(CCCNC(=O)c2ocnc2C)[C@H](C)[C@@H](O)[C@]1(C)O as the molecule, how does the pIC50 (Plasmodium falciparum) read?
**A.** Its pIC50 is under 4.67.
